Shown are actives, neighbours in structure and some others; about 9.2% of the full set was active somewhere.
Lmaj promast: Leishmania major promastigote growth inhibition; inhibition, % at 10 µM; AID 1063; Leishmania major promastigotes, resazurin fluorescence viability; 200,000 compounds, 9% hits; in the data active = inhibition above about 50%;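 note: promastigotes grown with compound for 44 hours at 28 °C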
bCat KO growth: beta-catenin-lacking colon tumor cell growth suppression. AID 818. 140,000 compounds, 1.5% hits. viability, % at 10 µM. HCT116 beta-catenin knockout viability, CellTiter-Glo, 60 h; hits give low values;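 active = viability at or under a set limit, the compound median less 4 SD, cut at about 6% in these data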
Dynein transport: blocks dynein driven cargo transport along microtubules. 3617.4 mouse cells, GR-EGFP nuclear translocation imaging; test concentration mostly 20 µM; stimulated with dexamethasone, 1 µM; hits give low values. z-score, hits read low. 220,000 compounds, 0.47% hits. AID 1381;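 active = plate z-score of nuclear minus cytoplasmic receptor signal below a set negative limit, without overly bright fluorescence or cell loss, cut at about -3.5 in these data, passing the limit was not always enough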;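 note: z-score of nuclear minus cytoplasmic ring GR-EGFP intensity difference per well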
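Buffer or medium – tet-free medium with charcoal-stripped serum · Signal – automated 10x imaging of fixed Hoechst-stained cells · Also added – dexamethasone agonist, 1.0 µM final, for 30 min · Incubation – induction 48 h, compound 1 h, agonist 30 min · Read-out – GR-EGFP nuclear translocation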
Autophagy HCS: autophagy modulation, high-content screen. MEF GFP-LC3 puncta imaging; test concentration mostly 10 µM. calls only at 10 µM (by protocol). 190,000 compounds, 0.98% hits. AID 463193;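 active = percentage of spot-positive cells more than 3 SD above its plate mean, without a fluorescence outlier flag or 80% toxicity; inconclusive = no clear call, values can overlap the other calls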
HCT116 PTEN-null: suppresses growth of cells with PTEN deletion; HCT116 PTEN-null viability, CellTiter-Glo, 60 h; hits give low values; viability, % at 10 µM; 140,000 compounds, 1.2% hits; AID 827;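 active = viability at or below a set limit, 4 SD under the median of all tested compounds, cut at about 3.7% in these data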;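 note: PTEN knockout HCT116 line with beta catenin targeted HCT116 as companion control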
L major 1uM: inhibitors of Leishmania major promastigote growth, repeat at 1 uM | shares compounds with Lmaj promast | L. major promastigote growth, resazurin fluorescence, 48 h | inhibition, % at 1 µM | 1,100 compounds, 13% hits | AID 1258;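 active = inhibition above about 50% in both repeat tests, limit read from the data; inconclusive = one repeat under the set limit, the other over it; inactive = both repeats under the set limit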
A number is an active result; . = inactive; ? = inconclusive; / = no result shown; + = active, no number.

SMILES	Lmaj promast	bCat KO growth	Dynein transport	Autophagy HCS	HCT116 PTEN-null	L major 1uM
Cc1ccc(-c2[nH]nc(N)c2N=Nc2ccccc2C)cc1	100	3.1	.	.	.	.
CCOC(=O)C1=C(O)/C(=C/c2ccc(C)o2)SC1=NC(=O)c1ccccc1C	.	/	.	.	/	/
CCOC(=O)c1ccc(NC(=S)Nc2cccc(N)n2)cc1	/	/	.	/	/	/
COc1ccccc1NC(=O)Cn1nc(-c2ccc(Cl)cc2)c2ccccc2c1=O	68	.	.	.	.	.
Cn1c(=O)c(C(=O)CSc2nncs2)c(N)n(Cc2ccccc2)c1=O	.	.	.	.	.	/
Cc1cc(C)c2ccc3c(C)c(C)nc3c2[nH]1	56	/	.	+	/	.
O=C1OC(Nc2ccc3c(c2)OCO3)c2ccccc21 (stereo not drawn)	60	.	.	.	.	.
Cc1ccc(-n2cccc2/C=C2\C(=N)N3N=C(c4ccco4)SC3=NC2=O)cc1	.	/	.	.	/	/
OCC1(Cc2ccccc2)CCN(C2CCN(c3ccccc3F)CC2)CC1	86	/	.	.	/	?
Cc1nn(C(C)(C)C)c(OC(=O)C2CCCC2)c1S(=O)(=O)c1ccccc1	62	.	.	.	.	.
O=C(CCCOc1ccccc1)N1CCCCC1	.	.	.	.	.	/
CCOC(=O)c1ccc2c(c1)nc(C1CCN(S(=O)(=O)c3cccs3)CC1)n2CC	100	.	.	.	.	.
CCC(NC(=O)Nc1nnc(C(F)(F)F)s1)(C(F)(F)F)C(F)(F)F	101	2.1	.	+	2.5	.
Oc1ccc2[nH]ccc2c1	87	.	.	.	.	.
O=C(N/N=C/c1ccc2c(c1)OCO2)c1cc(-c2ccccc2)nc2ccccc12	.	.	.	.	.	/
OCCC1CN(Cc2cnc(-c3ccc(Cl)cc3)nc2)CCN1C1CCCCC1 (stereo not drawn)	87	/	.	.	/	.
CSc1ccccc1NC(=O)CN(C)CC(=O)Nc1ccccc1C(F)(F)F	.	/	.	.	/	/
CCOC(=O)c1c(NC(=O)c2ccc(S(=O)(=O)N3CCOCC3)cc2)sc2c1CCN(C)C2	68	.	.	.	.	.
Cc1ccc(NC(=O)CN(c2ccccc2)S(=O)(=O)N(C)C)cc1	.	.	.	.	.	/
Cc1nn(-c2nc3ccccc3[nH]2)c(N)c1-c1ccc(Cl)cc1	65	.	.	.	.	74
CCCc1nn(C)c2c(=O)[nH]c(-c3cc(S(=O)(=O)NCCO)ccc3OCC)nc12	/	/	.	/	/	/
CCN(CC)c1ccc(/C=N/NC(=O)OC)c(O)c1	.	.	.	.	.	/
NC(=O)/C(=C\c1ccccc1)NC(=O)c1ccc(NC(=O)c2ccccc2)cc1	/	/	.	/	/	/
CN(c1nc2nonc2nc1NC1CC1)C1CCOC1 (stereo not drawn)	.	/	.	.	/	/
COc1ccc(Cc2nc3ccccc3n2CC(=O)N/N=C/c2ccccc2)cc1OC	.	.	.	.	.	/
SMILES	Lmaj promast	bCat KO growth	Dynein transport	Autophagy HCS	HCT116 PTEN-null	L major 1uM
COc1ccc(N=Cc2cc(Cc3ccccc3Cl)cc([N+](=O)[O-])c2O)cc1OC	.	/	.	.	/	/
CCCOC(=O)CSC1=C(C#N)C(c2ccccc2Cl)CC(=O)N1 (stereo not drawn)	100	.	.	.	.	93
Cn1nc([N+](=O)[O-])nc1Oc1ccccc1N	97	.	.	.	.	.
CCOC(=O)c1c(C)c(C(=O)N2CCN(c3ccc(F)cc3)CC2)c(C)n1C	.	/	.	.	/	/
O=C(c1ccc(SCc2cccc(Br)c2)c([N+](=O)[O-])c1)N1CCN(c2ccccn2)CC1	.	/	.	.	/	/
COc1ccc(C(=O)CCN2CCN(c3ccccc3F)CC2)cc1	79	/	.	.	/	.
CN(Cc1ccccc1)C(=O)CC(c1ccccc1)c1cc(Cl)ccc1O (stereo not drawn)	81	.	.	.	.	.
Cc1ccc(N=C(NOCc2ccc(Cl)cc2Cl)c2nonc2N)c(C)c1	98	.	.	.	.	.
COc1cc(C(=O)NC2CC(C)(C)NC(C)(C)C2)cc(OC)c1OC	.	/	.	.	/	/
CC(C)(C)c1nn(-c2ccccc2)c2nc(Cl)c(C=O)cc12	96	.	.	.	.	.
O=[N+]([O-])c1ccc(N2CCN(C(=S)NCc3ccc(Cl)cc3)CC2)cc1	68	/	.	.	/	.
COc1cc(CC(=O)O)c(C(C)=O)cc1OC	.	.	.	.	.	/
O=[N+]([O-])c1ccc2c(c1)C(N1CCOCC1)/C(=C/COc1ccc3ccccc3c1Br)O2 (stereo not drawn)	97	.	.	.	.	.
C=CCn1c(=S)[nH]c2sccc2c1=O	.	/	.	.	/	/
S=c1[nH]ccn1-c1cccc(Cl)c1	59	.	.	.	.	.
CC(C)(C)C1=C(C#N)C(c2cccnc2)C(C#N)=C(N)O1 (stereo not drawn)	.	.	.	.	.	/
Oc1ccc(-c2nc3c4c(ncn3n2)-c2ccccc2CC42CCCC2)cc1	87	3.0	.	.	2.6	.
CC(=O)N(CCS(=O)(=O)c1ccc(Cl)cc1)Cc1cccs1	/	/	.	/	/	/
CC(C)=CCCC(C)CN(C)CCc1ccccn1 (stereo not drawn)	83	.	.	.	.	.
CCOc1ccc(-c2csc(NC(=O)c3ccc(S(=O)(=O)N4CCc5ccccc5C4)cc3)n2)cc1	.	.	.	.	.	/
NNC(=O)Cn1c(-c2nonc2N)nc2ccccc21	.	/	.	.	/	/
COc1cc(-c2nc(-c3ccccc3)c(-c3cccs3)[nH]2)cc(OC)c1O	.	.	.	.	.	/
CCCCNc1oc(-c2ccc(OC)cc2)nc1S(=O)(=O)c1ccccc1	.	.	.	.	.	/
CCOC(=O)c1nc2cc3n(c(C)c-2c1C)C(C)C(CC)=C3C (stereo not drawn)	99	/	.	.	/	.
Cc1[nH]c2ccccc2c1C(c1ccccn1)N1CCC(C(N)=O)CC1 (stereo not drawn)	60	.	.	.	.	.
SMILES	Lmaj promast	bCat KO growth	Dynein transport	Autophagy HCS	HCT116 PTEN-null	L major 1uM
CCCC1COC(Cn2cncn2)(c2ccc(C)cc2)O1 (stereo not drawn)	55	.	.	.	.	.
COc1cc2c(cc1OC)C(C(=O)N1CCN(c3ccccc3)CC1)C(c1cccs1)N(C)C2=O (stereo not drawn)	.	.	.	.	.	/
N#CC1=C(N)OC2=C(C(=O)CCC2)C12C(=O)N1CCCc3cccc2c31 (stereo not drawn)	60	.	.	.	.	.
COc1ccc(CNCCC(c2ccc(OC(C)C)cc2)C(C)C)cc1OC (stereo not drawn)	98	1.2	.	.	1.3	.
O=C1CN(C(=O)c2ccco2)C(c2ccc(F)cc2)c2cc(Cl)ccc2N1 (stereo not drawn)	.	/	.	.	/	/
C/C=C/c1ccc(OCCCNCC(C)O)c(OC)c1 (stereo not drawn)	.	.	.	.	.	/
CC1(C)OC(=O)N(c2ccccc2)C12C=Cc1c(ccc3ccccc13)O2 (stereo not drawn)	83	.	.	.	.	.
CC(CCc1ccccc1)NCc1ccncc1 (stereo not drawn)	89	.	.	.	.	.
O=C(CCN1C(=O)C2C3C=CC(C3)C2C1=O)Nc1ccccn1 (stereo not drawn)	.	.	.	.	.	/
